Results on twelve compounds are retold here after ChEMBL document CHEMBL4130383, “Hydroxy-substituted trans-cinnamoyl derivatives as multifunctional tools in the context of Alzheimer's disease” (Eur J Med Chem, 2017).

Data set [1] has as its target T1, Amyloid-beta precursor protein (Homo sapiens, UniProt P05067). The experiment in a line: Inhibition of self-induced amyloid beta (1 to 42) (unknown origin) aggregation by thioflavin T-based fluorometric assay. In outline: (§1)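 HFIP-pretreated Aβ42 stock at 500 μM in CH3CN/0.3 mM Na2CO3/250 mM NaOH, diluted to 50 μM in 10 mM phosphate buffer pH 8.0 with 10 mM NaCl. Incubated at 30 °C with or without inhibitor at 50 μM (1:1 ratio); inhibitor blanks included. ThT fluorescence gave % inhibition. IC50 from concentrations giving 20–80% inhibition.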

Data set [2] has as its target T2, Glycogen synthase kinase-3 beta (Homo sapiens, UniProt P49841). The experiment in a line: Inhibition of GSK3beta (unknown origin) at 50 uM using GSM substrate after 30 mins by Kinase-Glo reagent based luminescence assay relative to control. In outline: (§2)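 Buffer: 50 mM HEPES, 1 mM EDTA, 1 mM EGTA, 15 mM Mg acetate, pH 7.5. Enzyme 20 ng per well, GSM substrate 25 μM, ATP 1 μM, DMSO ≤1%. Incubated 30 min at 30 °C, then stopped with Kinase-Glo; luminescence read after 10 min. Activity normalised between no-inhibitor and […] total-inhibition controls. Single-point screen at 50 μM; IC50 by linear regression. Mean of two experiments, each in duplicate.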
Target sequence in this assay (P49841 whole entry, looked up): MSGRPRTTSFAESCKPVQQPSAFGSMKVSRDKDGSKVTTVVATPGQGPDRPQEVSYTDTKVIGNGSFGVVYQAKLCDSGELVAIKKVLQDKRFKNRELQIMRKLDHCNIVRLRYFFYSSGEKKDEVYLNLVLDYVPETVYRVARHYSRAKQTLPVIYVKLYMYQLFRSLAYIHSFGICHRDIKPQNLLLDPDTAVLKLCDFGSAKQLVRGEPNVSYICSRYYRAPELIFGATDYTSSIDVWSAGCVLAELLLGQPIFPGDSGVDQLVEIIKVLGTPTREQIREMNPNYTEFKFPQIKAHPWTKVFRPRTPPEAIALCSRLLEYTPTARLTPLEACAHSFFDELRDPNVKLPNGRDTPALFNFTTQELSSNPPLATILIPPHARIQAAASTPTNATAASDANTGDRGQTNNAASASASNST

Data set [3] deals with T1, Amyloid-beta precursor protein. The experiment in a line: Inhibition of self-induced amyloid beta (1 to 42) (unknown origin) aggregation at 50 uM by thioflavin T-based fluorometric assay relative to control. The essentials:
as §1

Data set [4] can be described thus: Antioxidant activity assessed as inhibition rate constant for auto-oxidation of cumene initiated by AIMN in PhCl at 30 degC. The data set is classed as functional. The essentials: (§3)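 Oxygen-uptake measurement in a two-channel differential pressure apparatus. Air-saturated cumene (3.6 M) in chlorobenzene (1:1 v/v) with AIBN 0.05 M as thermal initiator, equilibrated against a reference solution holding excess 2,2,5,7,8-pentamethyl-6-chromanol. Antioxidant injected once O2 consumption was constant. k_inh fitted from the uninhibited and inhibited O2-consumption slopes.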

Data set [5] is described as follows: Antioxidant activity assessed as inhibition of auto-oxidation of cumene initiated by AIMN in PhCl at 30 degC relative to ethyl ferulate. The class given is functional. The note with it: for inhibition: dose or concentration not given here. The essentials:
as §3

Data set [6] has as its target T3, Protein-glutamine gamma-glutamyltransferase (Homo sapiens, UniProt P21980).
T3 sequence (P21980 whole entry): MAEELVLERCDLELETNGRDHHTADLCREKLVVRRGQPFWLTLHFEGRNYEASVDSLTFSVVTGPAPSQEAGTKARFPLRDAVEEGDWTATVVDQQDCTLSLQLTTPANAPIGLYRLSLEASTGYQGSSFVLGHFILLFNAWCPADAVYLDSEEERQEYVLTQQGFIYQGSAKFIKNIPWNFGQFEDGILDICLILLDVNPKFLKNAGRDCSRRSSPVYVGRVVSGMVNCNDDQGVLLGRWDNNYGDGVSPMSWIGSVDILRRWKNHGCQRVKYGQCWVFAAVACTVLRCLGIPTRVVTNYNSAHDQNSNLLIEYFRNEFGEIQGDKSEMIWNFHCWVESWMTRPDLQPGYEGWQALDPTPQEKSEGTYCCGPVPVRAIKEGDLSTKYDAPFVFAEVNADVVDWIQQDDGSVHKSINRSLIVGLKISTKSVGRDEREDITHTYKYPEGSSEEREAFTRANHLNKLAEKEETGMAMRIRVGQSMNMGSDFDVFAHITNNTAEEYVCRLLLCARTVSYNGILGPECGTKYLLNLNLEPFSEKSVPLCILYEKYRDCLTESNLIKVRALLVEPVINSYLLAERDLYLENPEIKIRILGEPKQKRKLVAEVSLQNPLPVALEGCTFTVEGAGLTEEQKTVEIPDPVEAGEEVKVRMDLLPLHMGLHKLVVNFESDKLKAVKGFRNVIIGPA
In words: Inhibition recombinant human TG2 using N-CbzGlu(gamma-p-nitrophenylester)Gly as substrate after 10 mins.

Data set [7] deals with T2, Glycogen synthase kinase-3 beta. The experiment in a line: Inhibition of GSK3beta (unknown origin) using GSM substrate after 30 mins by Kinase-Glo reagent based luminescence assay. In outline:
as §2
Target sequence in this assay (P49841 whole entry): as the sequence (P49841 whole entry, looked up) above

Data set [8] addresses T1, Amyloid-beta precursor protein. In words: Inhibition of self-induced amyloid beta (1 to 42) (unknown origin) aggregation by thioflavin T-based fluorometric assay relative to control. The note with it: concentration not given here. The essentials:
as §1

The target of data set [9] is Luciferin 4-monooxygenase (Photinus pyralis) (UniProt P08659). In words: Inhibition of firefly luciferase activity up to 3 mM after 30 mins by luminescence assay. The essentials:
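Luciferase interference check: the Kinase-Glo luminescence read-out was run without GSK-3β, with compound up to 3 mM.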

Data set [10] in a line: Metal chelating activity assessed as compound-Cu2+ complex formation at 7.5 uM by UV-Visible differential spectroscopic method. The essentials:
(§4)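 Stock solutions: 1 mM ligand and 1 mM CuCl2 in methanol, N2-purged. Fixed ligand (5–15 μM) titrated with CuCl2 up to 3 equivalents, deoxygenated, scanned 200–600 nm at room temperature in a 10 mm quartz cuvette against methanol. Ligand-only and metal-only spectra subtracted to give differential spectra, followed at 460 and 374 nm.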

Data set [11] can be described thus: Metal chelating activity assessed as compound-Cu2+ complex formation at 7.5 uM in presence of 0.5 to 2 equiv of Cu2+ by UV-Visible differential spectroscopic method. The essentials:
as §4

A short description of data set [12]: Antioxidant activity assessed as inhibition of auto-oxidation of cumene initiated by AIMN in PhCl at 30 degC relative to caffeic acid. The data set is classed as functional. The essentials:
as §3

Data set [13] in a line: Pro-oxidant activity in water assessed as auto-oxidation initiated by Cu+/Cu2+ couple in presence of H2O2. The class given is toxicity. The settings on record: buffer.
Data set [14] relates to Cortical neurone. The experiment in a line: Neuroprotective activity against glutamate-induced oxidative stress in Sprague-Dawley rat primary cortical neurons assessed as reduction in cell death at 12.5 to 50 uM after 24 hrs by MTT assay. The class given is functional, cell-based. The note with it: prague-Dawley. The essentials:
(§5)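 Immature E17 primary cortical neurons plated at 10^6 cells/ml. At DIV1, rinsed and given increasing compound concentrations, with or without 5 mM glutamate added at the same time. Viability by MTT after 24 h, across three neuronal preparations. Two-way ANOVA with Bonferroni post hoc test.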

Data set [15] deals with Cortical neurone. In words: Cytotoxicity against Sprague-Dawley rat primary cortical neurons assessed as reduction in cell viability up to 50 uM after 24 hrs by MTT assay. The class given is cell-based. The essentials:
as §5

Data set [16] is described as follows: Passive permeability of the compound at 100 uM after 6 hrs by PAMPA.
Data set [17] is described as follows: Antioxidant activity in pH 7.4 phosphate buffer assessed as inhibition rate constant for auto-oxidation of THF initiated by AAPH at 30 degC.

Calls of active or inactive are those of the source. The calls are words filed in the database; no cut-off is given here.

T1 sequence (P05067 whole entry): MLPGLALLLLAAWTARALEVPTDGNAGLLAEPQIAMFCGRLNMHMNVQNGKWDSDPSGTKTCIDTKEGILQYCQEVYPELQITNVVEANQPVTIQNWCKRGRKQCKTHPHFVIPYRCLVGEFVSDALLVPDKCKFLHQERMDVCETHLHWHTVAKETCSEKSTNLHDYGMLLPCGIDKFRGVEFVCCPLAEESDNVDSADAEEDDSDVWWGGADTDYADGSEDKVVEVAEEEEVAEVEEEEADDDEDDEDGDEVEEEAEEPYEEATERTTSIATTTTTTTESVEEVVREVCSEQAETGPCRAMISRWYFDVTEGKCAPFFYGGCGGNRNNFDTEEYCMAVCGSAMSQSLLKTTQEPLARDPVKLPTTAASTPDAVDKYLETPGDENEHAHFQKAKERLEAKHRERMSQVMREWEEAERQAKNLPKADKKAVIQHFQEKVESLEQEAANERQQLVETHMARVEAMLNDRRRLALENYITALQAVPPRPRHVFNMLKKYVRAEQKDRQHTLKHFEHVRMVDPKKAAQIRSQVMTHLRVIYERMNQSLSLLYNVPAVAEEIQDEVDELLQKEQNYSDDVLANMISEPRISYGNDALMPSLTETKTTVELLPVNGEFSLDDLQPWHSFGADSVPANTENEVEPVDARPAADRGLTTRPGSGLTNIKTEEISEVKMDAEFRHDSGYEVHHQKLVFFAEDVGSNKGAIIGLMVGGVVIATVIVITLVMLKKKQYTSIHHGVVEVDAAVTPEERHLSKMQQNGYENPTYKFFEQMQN
Chain of Luciferin 4-monooxygenase (Photinus pyralis) (P08659 whole entry): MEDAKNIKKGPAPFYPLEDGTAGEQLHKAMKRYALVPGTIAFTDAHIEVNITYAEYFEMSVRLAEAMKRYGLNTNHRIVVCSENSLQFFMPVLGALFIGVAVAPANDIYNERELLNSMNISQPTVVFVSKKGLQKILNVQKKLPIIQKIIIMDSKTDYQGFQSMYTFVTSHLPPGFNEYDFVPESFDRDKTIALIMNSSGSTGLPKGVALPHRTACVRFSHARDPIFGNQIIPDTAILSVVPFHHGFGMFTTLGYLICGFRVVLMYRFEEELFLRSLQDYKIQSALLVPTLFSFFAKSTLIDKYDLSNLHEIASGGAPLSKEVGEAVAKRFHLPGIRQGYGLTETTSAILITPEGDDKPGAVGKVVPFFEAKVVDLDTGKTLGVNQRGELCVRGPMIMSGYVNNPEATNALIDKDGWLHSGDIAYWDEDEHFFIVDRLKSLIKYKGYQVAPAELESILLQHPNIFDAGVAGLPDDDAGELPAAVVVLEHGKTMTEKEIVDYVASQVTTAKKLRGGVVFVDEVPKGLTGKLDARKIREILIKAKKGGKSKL

For the compound `COc1cc(/C=C/C(=O)O)ccc1O` [FERULATE], the IC50 in [1] was above 100 µM.
With `CCOc1cc(/C=C/C(=O)c2cccnc2)ccc1O`, the inhibition in [2] stood at 39.5%; in data set [3], 18.8%; in data set [5] it was 33%. Moreover, the K in [4] is 6.1 ×10³ /M/s. For the same compound, the IC50 in [6] was determined as 484 µM.
On to `O=C(/C=C/c1ccc(O)c(O)c1)c1cccnc1`, for which the figures for the inhibition in [2], in [3] and in [8] were 100%, 91.5% and 20 to 80%, respectively. For the same compound, the IC50 in data set [7] turned out to be 24.4 µM; in data set [1] it was 9 µM; in data set [6] it was 1000 µM. In addition, the inhibition entry in data set [9] was “inactive”. Besides, the result in [10], in [11] and in data set [14] was Active. Also, the values for the K in data set [4] and in data set [17] were 6.8 ×10⁵ /M/s and 3.2 ×10⁵ /M/s, respectively. Moreover, the figures for the fold change (FC) in data set [5] and in [12] were 150 and above 2, respectively. Further, the figures for the Activity entry in [13] and in [15] were “Not Active” and “Non-Toxic”, respectively. Further, in data set [16], the Papp at 6 h, 100 µM worked out at 5.5 ×10⁻⁶ cm/s.
In [1], `C=CCSC(=O)/C=C/c1ccc(O)c(O)c1` showed an IC50 of 12.5 µM.
With `COc1cc(/C=C/C(=O)c2cccnc2)ccc1O`, the inhibition in data set [2] came to 37.2%; in data set [3], 17.5%; in data set [5], 54%. Further, the K in data set [4] was determined as 7.1 ×10³ /M/s. Besides, in data set [6], the IC50 is 688 µM. In data set [16], this compound registered a Papp at 6 h, 100 µM of 9.9 ×10⁻⁶ cm/s.
With `O=C(/C=C/c1ccc(O)cc1)c1cccnc1`, the inhibition in data set [2] was 25.2%; in data set [3], 21.5%. In [4], the K is 5.7 ×10³ /M/s. Besides, in data set [6], the IC50 is above 2000 µM.
Regarding `O=C(/C=C/c1cccc(O)c1)c1cccnc1`, the results for the inhibition in [2] and in [3] were 43.5% and 5.8%, respectively. Also, the K in [4] stood at 1.5 ×10³ /M/s. The IC50 in [6] stood at 266 µM. Moreover, in data set [16], the Papp at 6 h, 100 µM was 6.5 ×10⁻⁶ cm/s.
Take `CCOC(=O)/C=C/c1ccc(O)c(OC)c1`: the inhibition in data set [2] amounted to 21.4%. Also, in data set [4], the K was 4.6 ×10³ /M/s.
Compound `O=C(O)/C=C/c1cccc(O)c1` showed an IC50 in data set [1] above 100 µM.
As for `O=C(O)/C=C/c1ccc(O)c(O)c1`, the K in [4] worked out at 2.9 ×10⁵ /M/s.
Take `O=c1c(O)c(-c2ccc(O)c(O)c2)oc2cc(O)cc(O)c12`: in data set [4], the K was 5 ×10⁵ /M/s.
Still for that read-out and setting: then `OCCc1ccc(O)c(O)c1`, with 8 ×10⁵ /M/s.
